From ChEMBL document CHEMBL1134863, “Antifungal activity of bifunctional sphingolipids. Intramolecular synergism within long-chain alpha,omega-bis-aminoalcohols” (2002)
“And” between values parts separate entries of the source, which are not always exact repeats. Equal entries are not always repeated. The source made the active and inactive calls. The rule behind the calls is not given here.

What was measured:
Nakaseomyces glabratus [1] = test: Minimum inhibitory concentration against Candida glabrata; format: functional
How it was run: (§1)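 Microbroth dilution assay, modified from a published method, against C. glabrata (fluconazole-resistant strain). MIC values come from duplicate experiments.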

Nakaseomyces glabratus [2] = test: Antifungal minimum inhibitory concentration of compound against Candida glabrata; Inactive; format: functional, organism-based; how it was run: as §1
Nakaseomyces glabratus [3] = test: Fungistatic activity of bifunctional sphingolipids against Candida glabrata at a concentration of 12 ug/mL before dilution replating; growth in media; format: functional, organism-based
Nakaseomyces glabratus [4] = test: Fungistatic activity of bifunctional sphingolipids against Candida glabrata at a concentration of 1 ug/mL before dilution replating; growth in media; format: functional, organism-based
Nakaseomyces glabratus [5] = test: Fungistatic activity of bifunctional sphingolipids against Candida glabrata at a concentration of 6 ug/mL before dilution replating; growth in media; format: functional, organism-based
Nakaseomyces glabratus [6] = test: Fungistatic activity of bifunctional sphingolipids against Candida glabrata at a concentration of 10 ug/mL before dilution replating; growth in media; format: functional, organism-based
Nakaseomyces glabratus [7] = test: Fungistatic activity of bifunctional sphingolipids against Candida glabrata at a concentration of 5 ug/mL before dilution replating; growth in media; format: functional, organism-based
Nakaseomyces glabratus [8] = test: Fungistatic activity of bifunctional sphingolipids against Candida glabrata at a concentration of 30 ug/mL before dilution replating; no growth in media; format: functional, organism-based
Nakaseomyces glabratus [9] = test: Fungistatic activity of bifunctional sphingolipids against Candida glabrata at a concentration of 0.3 ug/mL before dilution replating; growth in media; format: functional, organism-based
Nakaseomyces glabratus [10] = test: Fungistatic activity of bifunctional sphingolipids against Candida glabrata at a concentration of 3 ug/mL before dilution replating; growth in media; format: functional, organism-based
Nakaseomyces glabratus [11] = test: Fungicidal versus fungistatic activity of bifunctional sphingolipids against Candida glabrata at a concentration of 12 ug/mL before dilution replating no fungistatic growth on plate; format: functional, organism-based
Nakaseomyces glabratus [12] = test: Fungicidal versus fungistatic activity of bifunctional sphingolipids against Candida glabrata at a concentration of 0.3 ug/mL before dilution replating; growth in media; format: functional, organism-based
Nakaseomyces glabratus [13] = test: Fungicidal versus fungistatic activity of bifunctional sphingolipids against Candida glabrata at a concentration of 5 ug/mL before dilution replating; growth in media; format: functional, organism-based
Nakaseomyces glabratus [14] = test: Fungicidal versus fungistatic activity of bifunctional sphingolipids against Candida glabrata at a concentration of 1 ug/mL before dilution replating; growth in media; format: functional, organism-based
Nakaseomyces glabratus [15] = test: Fungicidal versus fungistatic activity of bifunctional sphingolipids against Candida glabrata at a concentration of 3 ug/mL before dilution replating; growth in media; format: functional, organism-based
Nakaseomyces glabratus [16] = test: Fungicidal versus fungistatic activity of bifunctional sphingolipids against Candida glabrata at a concentration of 6 ug/mL before dilution replating; growth in media; format: functional, organism-based
Nakaseomyces glabratus [17] = test: Fungicidal versus fungistatic activity of bifunctional sphingolipids against Candida glabrata at a concentration of 10 ug/mL before dilution replating; no fungistatic growth on plate; format: functional, organism-based
Nakaseomyces glabratus [18] = test: Fungicidal versus fungistatic activity of bifunctional sphingolipids against Candida glabrata at a concentration of 6 ug/mL before dilution replating; no growth in media; format: functional, organism-based
Nakaseomyces glabratus [19] = test: Fungicidal versus fungistatic activity of bifunctional sphingolipids against Candida glabrata at a concentration of 3 ug/mL before dilution replating; no growth in media; format: functional, organism-based
Nakaseomyces glabratus [20] = test: Fungicidal versus fungistatic activity of bifunctional sphingolipids against Candida glabrata at a concentration of 0.3 ug/mL before dilution replating; (fungicidal, no growth on plate) no growth in media; format: functional, organism-based
Nakaseomyces glabratus [21] = test: Fungicidal versus fungistatic activity of bifunctional sphingolipids against Candida glabrata at a concentration of 12 ug/mL before dilution replating; no growth in media; format: functional, organism-based
Nakaseomyces glabratus [22] = test: Fungicidal versus fungistatic activity of bifunctional sphingolipids against Candida glabrata at a concentration of 1 ug/mL before dilution replating; no (fungicidal, no growth on plate) growth in media; format: functional, organism-based
Nakaseomyces glabratus [23] = test: Fungicidal versus fungistatic activity of bifunctional sphingolipids against Candida glabrata at a concentration of 5 ug/mL before dilution replating; no growth in media; format: functional, organism-based
Nakaseomyces glabratus [24] = test: Fungicidal versus fungistatic activity of bifunctional sphingolipids against Candida glabrata at a concentration of 10 ug/mL before dilution replating; no growth in media; format: functional, organism-based
Nakaseomyces glabratus [25] = test: Fungicidal versus fungistatic activity of bifunctional sphingolipids against Candida glabrata at a concentration of 1 ug/mL before dilution replating; no fungistatic growth on plate; format: functional, organism-based
Nakaseomyces glabratus [26] = test: Fungicidal versus fungistatic activity of bifunctional sphingolipids against Candida glabrata at a concentration of 3 ug/mL before dilution replating; no fungistatic growth on plate; format: functional, organism-based
Nakaseomyces glabratus [27] = test: Fungicidal versus fungistatic activity of bifunctional sphingolipids against Candida glabrata at a concentration of 10 ug/mL before dilution replating; no fungicidal growth on plate; format: functional, organism-based
Nakaseomyces glabratus [28] = test: Fungicidal versus fungistatic activity of bifunctional sphingolipids against Candida glabrata at a concentration of 5 ug/mL before dilution replating; no fungistatic growth on plate; format: functional, organism-based
Nakaseomyces glabratus [29] = test: Fungicidal versus fungistatic activity of bifunctional sphingolipids against Candida glabrata at a concentration of 6 ug/mL before dilution replating; no fungistatic growth on plate; format: functional, organism-based
[30] = Nakaseomyces glabratus, read-out: MIC

Molecule: CCC[C@@H](O)[C@@H](N)CO
- MIC (Nakaseomyces glabratus [1]; [30]): > 100 µg/mL
- MIC (Nakaseomyces glabratus [2]): inactive

Molecule: CCC[C@@H](OC(=O)c1ccccc1)[C@H](COC(=O)c1ccccc1)NC(=O)c1ccccc1
- MIC (Nakaseomyces glabratus [1]; [30]): > 100 µg/mL
- MIC (Nakaseomyces glabratus [2]): inactive

Molecule: C[N+](C)(C)CCCCCCCCCCCC[N+](C)(C)C.[Cl-].[Cl-]
- MIC (Nakaseomyces glabratus [1]; [30]): > 100 µg/mL
- MIC (Nakaseomyces glabratus [2]): inactive

Molecule: C[C@H](NC(=O)c1ccccc1)[C@@H](CCCCCCCCCCCCCCCCCCCC[C@@H](OC(=O)c1ccccc1)[C@H](C)NC(=O)c1ccccc1)OC(=O)c1ccccc1
- MIC (Nakaseomyces glabratus [1]; [30]): > 100 µg/mL
- MIC (Nakaseomyces glabratus [2]): inactive

Molecule: Hexadecyl-trimethyl-ammonium bromide
- MIC (Nakaseomyces glabratus [1]): 5 µg/mL and 14 µM

Molecule: NCCCCCCN
- MIC (Nakaseomyces glabratus [1]; [30]): > 100 µg/mL
- MIC (Nakaseomyces glabratus [2]): inactive

Molecule: CCCCCCCCCCCCC/C=C/[C@@H](O)[C@@H](N)CO [SPHINGOSINE]
- Activity (Nakaseomyces glabratus [3]): inactive
- Activity (Nakaseomyces glabratus [4]): inactive
- MIC (Nakaseomyces glabratus [1]; [30]): 30 µg/mL and 100 µM
- Activity (Nakaseomyces glabratus [5]): inactive
- Activity (Nakaseomyces glabratus [6]): inactive
- Activity (Nakaseomyces glabratus [7]): inactive
- NA (Nakaseomyces glabratus [8]): Partially active
- Activity (Nakaseomyces glabratus [9]): inactive
- Activity (Nakaseomyces glabratus [10]): inactive

Molecule: C[C@H](N)[C@H](O)CCCCCCCCCCCCCCCCCCCC[C@@H](O)[C@H](C)N
- MIC (Nakaseomyces glabratus [1]; [30]): 10 µg/mL and 24 µM
- Activity (Nakaseomyces glabratus [11]): growth in media
- Activity (Nakaseomyces glabratus [12]): growth in media
- Activity (Nakaseomyces glabratus [13]): growth in media
- Activity (Nakaseomyces glabratus [14]): growth in media
- Activity (Nakaseomyces glabratus [15]): growth in media
- Activity (Nakaseomyces glabratus [16]): growth in media
- Activity (Nakaseomyces glabratus [17]): growth in media

Molecule: NCCCCCCCCCCCCN
- MIC (Nakaseomyces glabratus [1]; [30]): > 100 µg/mL

Molecule: C[C@@H]1[C@H](O)[C@@H](C)/C=C/C=C/C=C/C=C/C=C/C=C/C=C/[C@H](O[C@@H]2O[C@H](C)[C@@H](O)[C@H](N)[C@@H]2O)C[C@@H]2O[C@](O)(C[C@@H](O)C[C@@H](O)[C@H](O)CC[C@@H](O)C[C@@H](O)CC(=O)O[C@H]1C)C[C@H](O)[C@H]2C(=O)O
- Activity (Nakaseomyces glabratus [18]): no growth in media
- Activity (Nakaseomyces glabratus [19]): no growth in media
- Activity (Nakaseomyces glabratus [20]): no growth in media
- Activity (Nakaseomyces glabratus [21]): no growth in media
- Activity (Nakaseomyces glabratus [22]): no growth in media
- Activity (Nakaseomyces glabratus [23]): no growth in media
- Activity (Nakaseomyces glabratus [24]): no growth in media

Molecule: CCC[C@@H](O)[C@H](C)N
- MIC (Nakaseomyces glabratus [1]; [30]): > 100 µg/mL
- MIC (Nakaseomyces glabratus [2]): inactive

Molecule: OC(Cn1cncn1)(Cn1cncn1)c1ccc(F)cc1F [FLUCONAZOLE]
- Activity (Nakaseomyces glabratus [25]): growth in media
- Activity (Nakaseomyces glabratus [18]): growth in media
- MIC (Nakaseomyces glabratus [1]): >=100 ug ml-1
- MIC (Nakaseomyces glabratus [1]; [30]): > 64 µg/mL
- Activity (Nakaseomyces glabratus [21]): growth in media
- Activity (Nakaseomyces glabratus [12]): growth in media
- Activity (Nakaseomyces glabratus [23]): growth in media
- Activity (Nakaseomyces glabratus [24]): growth in media
- Activity (Nakaseomyces glabratus [26]): growth in media

Molecule: C[C@@H](N)[C@H](O)CCCCCCCCCCCCCCC(=O)CCCCCCC[C@@H](O)[C@@H](N)CO
- MIC (Nakaseomyces glabratus [1]; [30]): 3 µg/mL and 6.2 µM
- Activity (Nakaseomyces glabratus [21]): growth in media
- Activity (Nakaseomyces glabratus [12]): growth in media
- Activity (Nakaseomyces glabratus [27]): growth in media
- Activity (Nakaseomyces glabratus [14]): growth in media
- Activity (Nakaseomyces glabratus [15]): growth in media
- Activity (Nakaseomyces glabratus [28]): growth in media
- Activity (Nakaseomyces glabratus [29]): growth in media

Molecule: C[C@@H](N)[C@H](O)CCCCCCCCCCCCCCC(=O)CCCCCCC[C@@H](OC[C@H]1O[C@@H](O)[C@H](O)[C@@H](O)[C@@H]1O)[C@@H](N)CO
- MIC (Nakaseomyces glabratus [1]; [30]): 10 µg/mL and 15 µM
- Activity (Nakaseomyces glabratus [12]): growth in media
- Activity (Nakaseomyces glabratus [13]): growth in media
- Activity (Nakaseomyces glabratus [27]): growth in media
- Activity (Nakaseomyces glabratus [14]): growth in media
- Activity (Nakaseomyces glabratus [15]): growth in media
- Activity (Nakaseomyces glabratus [29]): growth in media
